Source: ChEMBL document CHEMBL1123264, “Conformationally restricted congeners of hypotensive and platelet aggregation inhibitors: 6-aryl-5-methyl-4,5-dihydro-3(2H)-pyridazinones derived from 5H-indeno[1,2-c]pyridazine” (J Med Chem, 1986)
The source made the active and inactive calls. The calls are words filed in the database; no cut-off is given here.

Legend:
[1] = Compound was tested for its lethality in vivo in mouse; format: ADME, organism-based
Cavia porcellus [2] = species: Cavia porcellus; experiment: Compound was tested in vitro for antiaggregation induced by thrombin at 0.625 IU/mL in guinea pig PRP after 2 min; format: functional
How it was run: (§1)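 Born method. Citrated (3.8%, 1:10) aortic blood from fasted male guinea pigs under pentobarbital, centrifuged to give platelet-rich plasma. Incubated 10 min at room temperature with compound at 66 μM. Aggregation triggered by ADP, equine tendon collagen or thrombin. Result is % inhibition vs controls, mean of five experiments; thrombin values read at 2 or 4 min.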

Cavia porcellus [3] = species: Cavia porcellus; experiment: In vitro inhibition of platelet aggregation induced by 0.5 uM ADP (irreversible activity) was determined in guinea pig PRP; format: functional; how it was run: as §1
Cavia porcellus [4] = species: Cavia porcellus; experiment: Compound was tested in vitro for antiaggregation induced by collagen (0.8 ug/mL) in guinea pig PRP; format: functional; how it was run: as §1
Rattus norvegicus [5] = species: Rattus norvegicus; experiment: Dose that lowers blood pressure by 25 mm Hg was determined in spontaneous hypertensive rats (SHR); format: functional
How it was run: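 Conscious SH rats, 150–200 g, fasted 12 h, warmed at 33 °C for 30 min before tail-cuff plethysmography of systolic pressure. Suspension in 1% methylcellulose by gavage at 1.56, 3.125, 6.25, 12.5 and 25 mg/kg, 6 rats/dose, read hourly for 6 h. ED25 is the dose lowering pressure by 25 mmHg at peak, taken from log dose-response curves.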

Mus musculus = species: Mus musculus; experiment: In vitro antithrombotic activity in mouse; format: functional; conditions: in the assay text read “In vivo” for “In vitro”
How it was run: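 Male Swiss mice, 20–30 g, 10/group. Oral dose in 1% hydroxymethylcellulose, equimolar to ASA 20 mg/kg. At 1 h, iv tail injection of collagen (200 μg/mL) plus adrenaline (200 μM), 10 mL/kg, after warming at 27 °C. Death or hind-limb paralysis over 15 min counted; % protection = (Nc−Nt)/Nc×100.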

[6] = (§2) Area under curve was determined for 0-6 hr duration using dihydralazine as reference drug for the peak blood pressure; format: ADME; set-up: concentration or dose not given beside the values
How it was run: (§3)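 SH rats, fasted, given a single oral dose of 12.5 mg/kg in 1% methylcellulose by gavage. Tail-cuff systolic pressure read hourly; area under the curve taken over 0–6 h. Dihydralazine was the reference; relative activity is AUC(dihydralazine)/AUC(compound), and a smaller AUC means higher activity.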

Rattus norvegicus [7] = experiment: Compound was evaluated for its antiinflammatory activity in rat by Carrageenan paw edema test; Inactive; format: functional, organism-based
How it was run: (§4)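 Male Sprague-Dawley rats, 130–150 g, fasted 18 h, 8/group. Compound in 1% carboxymethylcellulose by gavage; 1 h later 0.1 mL 1% carrageenin injected into the right hind paw. Paw volume measured by plethysmometer at 0, 1 and 3 h. Inhibition at 3 h vs vehicle controls; ED50 is the dose giving 50% inhibition.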

Rattus norvegicus [8] = species: Rattus norvegicus; experiment: (§5) relative activity with respect to the dihydralazine was determined; format: functional; how it was run: as §3
Cavia porcellus [9] = species: Cavia porcellus; experiment: Compound was tested in vitro for antiaggregation induced by 0.5 uM ADP in guinea pig PRP; format: functional; how it was run: as §1
Cavia porcellus [10] = species: Cavia porcellus; experiment: Compound was tested in vitro for its antiaggregation induced by thrombin at 0.625 IU/mL in guinea pig PRP after 4 min; format: functional; how it was run: as §1
Rattus norvegicus [11] = experiment: Compound was evaluated for its antiinflammatory activity in rat by Carrageenan paw edema test; format: functional; how it was run: as §4
Cavia porcellus [12] = species: Cavia porcellus; experiment: Compound was tested in vitro for antiaggregation induced by thrombin at 0.625 IU/mL in guinea pig PRP after 4 min; format: functional; how it was run: as §1
Rattus norvegicus [13] = species: Rattus norvegicus; experiment: Compound was evaluated for its antiulcer activity in rat; format: functional
How it was run: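 Male Sprague-Dawley rats, 180–250 g, 8/group, fasted 24 h with water. Compound by gavage right after indomethacin 15 mg/kg ip. Stomachs examined 5 h later under a 10× microscope; lesion number and severity scored on an arbitrary scale. ED50 is the dose reducing lesions by 50%.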

Rattus norvegicus [14] = species: Rattus norvegicus; experiment: (§6) Relative activity with respect to the dihydralazine was determined; format: functional; how it was run: as §3
Rattus norvegicus [15] = species: Rattus norvegicus; experiment: Antihypertensive activity in normotensive rats; format: functional
How it was run: (§7)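 Unanesthetized male Sprague-Dawley rats, 150–200 g, fasted 12 h, warmed at 33 °C for 30 min. Oral dosing at 6.25, 12.5 and 25 mg/kg; dihydralazine 0.78–6.25 mg/kg po. Tail-cuff systolic pressure read hourly for 6 h, 6 rats/dose. ED25 is the dose lowering pressure by 25 mmHg at peak, taken from log dose-response curves.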

Rattus norvegicus [16] = species: Rattus norvegicus; experiment: Compound was tested for antihypertensive activity in normotensive rats and the dose that lowered by 25 mmHg of the blood pressure was determined; format: functional; how it was run: as §7
[17] = as §5; format: functional; how it was run: as §3
Rattus norvegicus [18] = species: Rattus norvegicus; experiment: as §2; format: functional, organism-based; how it was run: as §3
[19] = as §6; format: functional; how it was run: as §3

CC(=O)Nc1ccc2c(c1)CC1CC(=O)N(C)N=C21 (stereo not drawn)
LD50 [1]: 1000 mg/kg
Activity (Cavia porcellus [2]): 5
Activity (Cavia porcellus [3]): 23
Activity (Cavia porcellus [4]): 40
ED25 (Rattus norvegicus [5]): 15 mg/kg
Activity (Mus musculus): 50
AUC units [6]: 31960
ED50 (Rattus norvegicus [7]): inactive
Activity (Rattus norvegicus [8]): 0.6
Activity (Cavia porcellus [9]): 4
Activity (Cavia porcellus [10]): 37

CC(=O)Nc1ccc2c(c1)CC1CC(=O)NN=C21 (stereo not drawn)
ED50 (Rattus norvegicus [11]): 160 mg/kg
Activity (Cavia porcellus [12]): 100
LD50 [1]: 1000 mg/kg
ED50 (Rattus norvegicus [13]): 0.3 mg/kg
Activity (Cavia porcellus [2]): 95
Activity (Rattus norvegicus [14]): 1.02
Activity (Cavia porcellus [3]): 81
Activity (Cavia porcellus [4]): 73
ED25 (Rattus norvegicus [5]): 2.6 mg/kg
Activity (Mus musculus): 100
AUC units [6]: 17560
Activity (Cavia porcellus [9]): 45
ED25 (Rattus norvegicus [15]): 25 mg/kg

N/N=c1\[nH][nH]/c(=N\N)c2ccccc12 [DIHYDRALAZINE]
ED25 (Rattus norvegicus [16]): 3.12 mg/kg
Activity [17]: 1
ED25 (Rattus norvegicus [5]): 0.72 mg/kg
AUC units (Rattus norvegicus [18]): 17900

CN1N=C2c3ccc(N)cc3CC2CC1=O (stereo not drawn)
Activity (Cavia porcellus [12]): 37
LD50 [1]: 750 mg/kg
Activity (Cavia porcellus [2]): 36
Activity (Rattus norvegicus [14]): 0.49
Activity (Cavia porcellus [3]): 33
Activity (Cavia porcellus [4]): 26
ED25 (Rattus norvegicus [5]): 15.5 mg/kg
Activity (Mus musculus): 58
AUC units [6]: 36740
ED50 (Rattus norvegicus [7]): inactive
Activity (Cavia porcellus [9]): 7

Nc1ccc2c(c1)CC1CC(=O)NN=C21 (stereo not drawn)
ED50 (Rattus norvegicus [11]): 40.8 mg/kg
Activity (Cavia porcellus [12]): 34
LD50 [1]: 308 mg/kg
ED50 (Rattus norvegicus [13]): 100 mg/kg
Activity (Cavia porcellus [2]): 44
Activity (Rattus norvegicus [14]): 0.74
Activity (Cavia porcellus [3]): 66
Activity (Cavia porcellus [4]): 58
ED25 (Rattus norvegicus [5]): 2.6 mg/kg
Activity (Mus musculus): 87
AUC units [6]: 24350
Activity (Cavia porcellus [9]): 31

CC(Cl)C(=O)Nc1ccc2c(c1)CC1CC(=O)NN=C21 (stereo not drawn)
ED50 (Rattus norvegicus [11]): 155 mg/kg
Activity (Cavia porcellus [12]): 83
LD50 [1]: 1000 mg/kg
Activity [19]: 0.66
ED50 (Rattus norvegicus [13]): 0.3 mg/kg
Activity (Cavia porcellus [2]): 84
Activity (Cavia porcellus [3]): 40
Activity (Cavia porcellus [4]): 60
ED25 (Rattus norvegicus [5]): 10 mg/kg
Activity (Mus musculus): 62
AUC units [6]: 27140
Activity (Cavia porcellus [9]): 48
